The labels stand for the following.
B1: tRNA (parent)
chain: GUUCCGUUGGCGUAAUGGUAACGCGUCUCCCUCCUAAGGAGAAGACUGCGGGUUCGAGUCCCGUACGGAACG

Variants at the floor of the assay were thinned out.

This series covers variants of B1. In words: yeast fitness relative to wild type (ratio to wild type); higher = fitter; tRNA-Arg(CCU), competitive growth, 37 C, YPD. The procedure, abridged:
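Gene amplicons from the start population and from each of six end populations were read by 100-nucleotide paired-end sequencing. Those end populations came from pooled Saccharomyces cerevisiae strains carrying tRNA-Arg(CCU) gene variants at the native locus, competed in YPD at 37°C for 24 hours. Fitness relative to wild type was worked out from changes in genotype frequencies. Genotypes needed ≥ 100 starting reads, and estimates < 0.5 were set to 0.5.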
U13A A14C C22A G48C A69U: the yeast fitness was not above 0.5.

G12A U19C C34G C66U A69U: the yeast fitness came out at 0.59.

As to G12A U35C C66U, the yeast fitness worked out at 0.614. Take G12C A37G G38A A45U A70G: the yeast fitness was determined as 0.567.

As for G12C C30U C33G U47G, the yeast fitness is not above 0.5. Regarding G12C G25U G44C, the yeast fitness is not above 0.5.

Regarding G12C C31G C49G C55G A69U, the yeast fitness was found to be 0.527. The same measure for G12C A20U C30U C49U C55U C66U: 0.559; for G12A C34U A37U G41A C55U A69C: not above 0.5. The same measure for G12A U32C A40C G51A: not above 0.5; for G12C A15U G25A: 0.696. As to G12C A45C, the yeast fitness amounted to 0.75. The same measure for G12A U54A: 0.679.

On to G12A U54C, for which the yeast fitness worked out at 0.797. On to G12C U13A U16G C24G A69U, for which the yeast fitness was not above 0.5.

Take G12A G23A U28G G56C A65U: the yeast fitness was found to be 0.762.

In the case of G12A C49U C66A, the yeast fitness is not above 0.5. The same measure for G12A U16G G48A G68A: 0.705.

In the case of G12C G41C C46U, the yeast fitness worked out at 0.596. As for G12C C29U G58U C61U, the figure is not above 0.5; as for G12U C60G, not above 0.5; as for G12A G51A C61A, not above 0.5. As for G12C C33A A42G, the yeast fitness is 0.733. As for G12A U47A G63A A69U, the figure is 0.554; as for G12A C46A, 1.05. The same measure for G12C C30U C66A: not above 0.5; for G12C U28A C66U G68A: not above 0.5.

Turning to G12A C33U A36C C55G, the yeast fitness was not above 0.5.

G12A C33A: the yeast fitness is 0.644. The same measure for G12A U13A A14G A21G C33U: not above 0.5; for G12C C34U C49U A57G: not above 0.5; for G12A C30U U32G A36U G39C G50C: not above 0.5. Regarding G12C C24U G48C G68A A69C, the yeast fitness was not above 0.5. As for G12C A36C G50A, the figure is not above 0.5; as for G12A C31U G52A G56C, 0.569. As for G12C U47A G52C, the figure is not above 0.5; as for G12A C31U C61U A70G, 0.541; as for G12C C33G G44C A69C, not above 0.5.

With G12U G23A A36G G39A, the yeast fitness is not above 0.5. With G12A C60A G67A, the yeast fitness turned out to be 0.68. In the case of G12C A21U C34U A69C, the yeast fitness is not above 0.5. G12C U19A: the yeast fitness amounted to 0.742. As for G12C G25C A69U, the figure is not above 0.5; as for G12A G17C G58A A70G, not above 0.5. Regarding G12C G23C G50A C55A, the yeast fitness was not above 0.5. As for G12C C62G C66U, the yeast fitness is not above 0.5. As to G12A U13C C27G C31U C34A, the yeast fitness is not above 0.5. As to G12A C31U, the yeast fitness was 0.919. As for G12C A20C A43C, the figure is not above 0.5; as for G12C A20C A43U, 0.632; as for G12C A21C U26C C60A C61A, not above 0.5. As to G12C A20C U32A C33G, the yeast fitness came out at 0.536. With G12C U16C A42C C49U, the yeast fitness amounted to 0.594. As for G12A G25C, the figure is 0.961; as for G12C U26C A37G, not above 0.5. As for G12U C30G, the figure is not above 0.5. Regarding G12A G25A C27U, the yeast fitness came out at 0.596. Regarding G12C C24U C46U C49G C62A, the yeast fitness is not above 0.5. G12A C55A: the yeast fitness stood at 0.6.

For the variant G12A C55G, the yeast fitness amounted to 0.639. As for G12A C34G, the figure is 0.644. Consider G12A C31A G38C A65G, for which the yeast fitness is not above 0.5. The same measure for G12A G63C: 0.704; for G12A U28C: 1.06; for G12A U28G: 0.607. As for G12A C49U G58A, the figure is 0.7. In the case of G12A U13A G67U, the yeast fitness was determined as 0.537. On to G12C G67A, for which the yeast fitness was 0.771. In the case of G12C G67C, the yeast fitness came out at 0.825. The same measure for G12C G48C A70U: 0.539. The same measure for G12A U35C G48C: not above 0.5; for G12C C22U U32C: 0.692. As for G12C U13C U16A C29G G44C C49G A57C, the figure is not above 0.5; as for G12C A40U G48C G63A, not above 0.5. As to G12C A43U, the yeast fitness was 0.892. With G12C A20C U47A A70G, the yeast fitness is 0.755. Regarding G12C A40G, the yeast fitness was found to be 0.683. The same measure for G12C A40C: 0.722; for G12A G38A U54C: not above 0.5; for G12A U16C C27A U54A: not above 0.5. As for G12C C22G A40C, the figure is 1.03; as for G12C C22U A43C G68C, 0.556.

In the case of G12A G41A G51C, the yeast fitness is not above 0.5.

Take G12C A20U C33U: the yeast fitness was determined as 0.555. For the variant G12C C27G C30G, the yeast fitness was not above 0.5. Consider G12C C61U C66U A70C, for which the yeast fitness was not above 0.5. As for G12C C34A G58C A65C A69C, the figure is not above 0.5.

Regarding G12A G58C G63A, the yeast fitness is 0.615.

As for G12C C24U A40U, the yeast fitness is not above 0.5. The same measure for G12C C33U U47C G48A G58A: not above 0.5; for G12A C33U G39C C66G: not above 0.5. As for G12A U64C, the figure is 0.921; as for G12A U32C A43C A65U, not above 0.5; as for G12C C30A A42G, 0.562.

Turning to G12C A45U C61G, the yeast fitness came out at 0.528. Take G12C U13C U16A: the yeast fitness came to 0.704. As for G12C C24U C46U C49G, the figure is not above 0.5.

Take G12A G17C: the yeast fitness worked out at 0.661.

On to G12C A21C C60A, for which the yeast fitness was not above 0.5.

On to G12C G39C G68C, for which the yeast fitness was not above 0.5. As for G12C A20U C30U C55U C66U, the figure is 0.551; as for G12C A20C C27G A45G C66A, not above 0.5; as for G12C C29U G51A G56A G63C, 0.574. On to G12C A43C C61G, for which the yeast fitness was not above 0.5. Turning to G12C C27U A69U, the yeast fitness is 0.599. With G12C C27G G58A, the yeast fitness is not above 0.5. The same measure for G12A U32A A40U G41C C46A G52A: not above 0.5; for G12A G23C: 0.733; for G12A U19A G41A A42G G58U G63C: not above 0.5.

On to G12C C24U C55U G68C, for which the yeast fitness was 0.55.

Regarding U13A A14C C22A U54C, the yeast fitness is not above 0.5. For the variant G12C C29G G51A G68C, the yeast fitness is not above 0.5. As for G12C C30G A37G U47G, the figure is not above 0.5. As to G12C C49U G52C A57C A65C, the yeast fitness came out at 0.53. The same measure for G12A U35A G58A G68A: 0.561; for G12C C24G A40G: not above 0.5; for G12C U13C A20C C24G G39C: not above 0.5. Turning to G12C U32C A65G, the yeast fitness was 0.569. On to G12A C33U A36C G51C A57U, for which the yeast fitness was not above 0.5. As for G12A C33G A36C A37G G44A, the figure is not above 0.5; as for G12C U32C A37C A45G A57C, not above 0.5. The same measure for G12C A36C A37U: not above 0.5; for G12C A14C U26C A40G C66U A69U: 0.598; for G12A G44C A65G: 0.649. Turning to G12A G18A U19C C55U A57C G58C, the yeast fitness amounted to 0.638.

Turning to G12C C34U G44A G51C, the yeast fitness is not above 0.5. As for G12C A15U C24A C61U, the figure is not above 0.5; as for G12C A20U C22G G50A, not above 0.5.

G12C G41C C60G: the yeast fitness was not above 0.5. As for G12C C29G G48C, the figure is not above 0.5; as for G12A G51C C62A, not above 0.5.

In the case of G12C U16C U28A C60U, the yeast fitness is not above 0.5.

Consider G12C C24G C27U A43U G67A, for which the yeast fitness is not above 0.5. With G12C C27G A37G, the yeast fitness is not above 0.5. In the case of G12C A36C, the yeast fitness turned out to be 0.518. As for G12C A14G G25A G41C U54G A65G G68U A70C, the yeast fitness was found to be 0.545. The same measure for G12C U32G A40U A57U A65U: 0.568; for G12A U19A C31G C34U A57G: not above 0.5; for G12C U28C C30U C66A: not above 0.5. As for G12C C49U U53C C60G, the figure is not above 0.5. The same measure for G12A G67C: 0.848. Regarding G12A G67U, the yeast fitness stood at 0.797. As for G12C C62U A69U, the figure is 0.651; as for G12A C31U C61G, 0.543; as for G12C G68A, 0.945. As for G12C U16C C31G, the figure is not above 0.5. The same measure for G12C C22G G23A A37C A43C C62G G63A C66G A69G: not above 0.5; for G12A U13C C49G U59A: not above 0.5; for G12A U26A C31U G48A: 0.711. Take G12A U13G: the yeast fitness came out at 0.869.

For G12C U59G, the yeast fitness was found to be 0.79. The same measure for G12A U19G: 0.893. Take G12C G41A C60G A65G: the yeast fitness worked out at 0.519. As for G12C A14G G25A G41C G67A, the figure is not above 0.5; as for G12C U16A C60G C61U, not above 0.5. As for G12C A20C C31G U64A, the figure is not above 0.5. As for G12C A69C A70U, the figure is 0.688; as for G12A G25A G52A, 0.583; as for G12C U28A, 1.04. Consider G12C U13C C22U A43C G68C, for which the yeast fitness is not above 0.5. Turning to G12C G25A C33G A37G A40C C49G G67C, the yeast fitness is not above 0.5. Turning to G12A G25C C60U A69C, the yeast fitness is not above 0.5.

With G12C A15C U19A C34U C49A A65U, the yeast fitness was not above 0.5. The same measure for G12C C33U C46G U54A: not above 0.5; for G12C U47A U54C: 0.519; for G12A C34U A37U G41A G50C: 0.561.

With G12A U13G U19C A21G C49U G52A U59G, the yeast fitness is 0.525.

For the origin of these results see the RNAGym collection of RNA variant scans (doi:10.1126/science.aae0568).
